Test results: the RNAGym collection of RNA variant scans (doi:10.1126/science.aae0568)
This sample holds only a part of the variants without activity.

B1: tRNA (parent)
chain: GUUCCGUUGGCGUAAUGGUAACGCGUCUCCCUCCUAAGGAGAAGACUGCGGGUUCGAGUCCCGUACGGAACG

Variants of: B1
Assay: yeast fitness relative to wild type (ratio to wild type); higher = fitter; tRNA-Arg(CCU), competitive growth, 37 C, YPD
Method in brief: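 Variants of the tRNA-Arg(CCU) gene, chemically synthesised with a 3% per-site mutation rate at 69 sites, were placed at the native genomic locus in Saccharomyces cerevisiae. The pooled strains were competed in YPD at 37°C for 24 hours in six parallel replicates. Gene amplicons from the start population and from each end population were read by 100-nucleotide paired-end sequencing. Darwinian fitness relative to wild type came from changes in genotype frequencies; genotypes needed ≥ 100 starting reads, and estimates < 0.5 were set to 0.5.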

Row | Variant | yeast fitness
1 | A42G A43G C49U | 0.556
2 | A42G A43U G44C A65C | ≤ 0.5
3 | A42G A43U U47G C61G G67A | ≤ 0.5
4 | A42G A43U U54A | ≤ 0.5
5 | A42G A45C | 0.856
6 | A42G A45C G48C C66U | ≤ 0.5
7 | A42G A45G A65U | 0.635
8 | A42G A45G C46U | 0.726
9 | A42G A45U C66U | 0.684
10 | A42G A45U G50C | ≤ 0.5
11 | A42G A57C C61G | 0.708
12 | A42G A57C U59C C61U | ≤ 0.5
13 | A42G A65C | 0.755
14 | A42G A65U | 0.689
15 | A42G A69G | 0.749
16 | A42G A69U | 0.959
17 | A42G A70C | 0.853
18 | A42G A70G | 0.693
19 | A42G C46A G68A A70U | 0.568
20 | A42G C46U G52C C61A | ≤ 0.5
21 | A42G C49G U54C | 0.536
22 | A42G C49U A70U | 0.711
23 | A42G C49U C66A | ≤ 0.5
24 | A42G C55A | 0.607

Row | Variant | yeast fitness
25 | A42G C60A | 0.512
26 | A42G C60A C62A | ≤ 0.5
27 | A42G C61A G67A | ≤ 0.5
28 | A42G C61G C66A | ≤ 0.5
29 | A42G C62G | 0.848
30 | A42G C62U | 0.962
31 | A42G C62U G68A | 0.79
32 | A42G C66G | 0.808
33 | A42G C66G G67C | ≤ 0.5
34 | A42G C66U | 0.814
35 | A42G G44A | 0.962
36 | A42G G44C A45G | 0.723
37 | A42G G44C A57C | ≤ 0.5
38 | A42G G44C A65C | 0.563
39 | A42G G48A C61G | ≤ 0.5
40 | A42G G48A G68C A70U | ≤ 0.5
41 | A42G G48C | 0.741
42 | A42G G50C | 0.634
43 | A42G G50C A69C | ≤ 0.5
44 | A42G G50C G58A A69C | ≤ 0.5
45 | A42G G51A A57C U59C C60U | ≤ 0.5
46 | A42G G51U A57U G67A | ≤ 0.5
47 | A42G G52A | 0.648
48 | A42G G52C | 0.574

Row | Variant | yeast fitness
49 | A42G G52C A65U | ≤ 0.5
50 | A42G G52C C62A | ≤ 0.5
51 | A42G G52C C66U G68A | ≤ 0.5
52 | A42G G52C G58C | ≤ 0.5
53 | A42G G56A G63C | 0.51
54 | A42G G56C | 0.595
55 | A42G G58C | 0.906
56 | A42G G63C | 0.69
57 | A42G G67A | 0.747
58 | A42G G67A G68A | ≤ 0.5
59 | A42G G67C | 0.947
60 | A42G G67C A70C | ≤ 0.5
61 | A42G G68A | 0.728
62 | A42G G68U | 0.834
63 | A42G U47A C55U A57C | 0.631
64 | A42G U47A C66U | 0.567
65 | A42G U47A U53C | ≤ 0.5
66 | A42G U47C | 0.959
67 | A42G U47G | 0.771
68 | A42G U54A | 0.612
69 | A42G U54C | 0.815
70 | A42G U54C A65U | ≤ 0.5
71 | A42G U59G U64C C66G | ≤ 0.5
72 | A42U A43C C49A | ≤ 0.5

Row | Variant | yeast fitness
73 | A42U A43C U64C G68C | ≤ 0.5
74 | A42U A43G C61A | 0.723
75 | A42U A43G G48C U53A | 0.566
76 | A42U A43G G52C | ≤ 0.5
77 | A42U A43G G52C C60A | ≤ 0.5
78 | A42U A43U | 1.01
79 | A42U A43U A57G A70U | 0.574
80 | A42U A45C | 1.17
81 | A42U A45C A69C | 0.67
82 | A42U A45C A70C | 0.721
83 | A42U A45C C55U A69C | ≤ 0.5
84 | A42U A45U A69C | 0.656
85 | A42U A45U C46U C66A | ≤ 0.5
86 | A42U A45U C49G | 0.526
87 | A42U A57C A69C | ≤ 0.5
88 | A42U A57C C61U A65U | 0.58
89 | A42U A57C C61U G67C | ≤ 0.5
90 | A42U A57G C62A U64G C66G | ≤ 0.5
91 | A42U A57U C61G | ≤ 0.5
92 | A42U A57U C62U | 0.529
93 | A42U A57U G58C | 0.542
94 | A42U A65C G67U | ≤ 0.5
95 | A42U A65G | 1.01
96 | A42U A65G A69C | 0.595

Row | Variant | yeast fitness
97 | A42U A65U | 0.741
98 | A42U A69U | 1.02
99 | A42U A70C | 1.01
100 | A42U A70G | 1
101 | A42U A70U | 0.919
102 | A42U C46G | 1.12
103 | A42U C46U C62U | 0.89
104 | A42U C49A G56C A65G | ≤ 0.5
105 | A42U C55A | 0.584
106 | A42U C55A A65C | 0.538
107 | A42U C60G | 0.579
108 | A42U C60U | 0.769
109 | A42U C61A | 0.683
110 | A42U C61A C62A G63A | 0.748
111 | A42U C61G | 0.686
112 | A42U C62A | 0.636
113 | A42U C62A A65U | 0.604
114 | A42U C62G G63C A65U | ≤ 0.5
115 | A42U C62U A65C | 0.526
116 | A42U C62U A70C | 0.594
117 | A42U C66A | 0.702
118 | A42U G44A G51A | 0.669
119 | A42U G44C | 0.842
120 | A42U G44C A45U C49G | ≤ 0.5

Row | Variant | yeast fitness
121 | A42U G44C U53C | ≤ 0.5
122 | A42U G44C U54A | ≤ 0.5
123 | A42U G48A C61G C66G | ≤ 0.5
124 | A42U G48A U54C | 0.696
125 | A42U G50A | 0.743
126 | A42U G50A C60G U64C | ≤ 0.5
127 | A42U G50A G63C G67A | ≤ 0.5
128 | A42U G52C A70G | 0.521
129 | A42U G56A | 1.02
130 | A42U G56A C62A | 0.586
131 | A42U G58A C61G A70U | ≤ 0.5
132 | A42U G58C U59A C60U | 0.659
133 | A42U G58U G68C | ≤ 0.5
134 | A42U G63C | 0.715
135 | A42U G67A | 0.758
136 | A42U G67C A69C | 0.573
137 | A42U G67U | 0.813
138 | A42U G68C | 0.664
139 | A42U G68U | 0.744
140 | A42U U47A | 0.789
141 | A42U U47A G51A | ≤ 0.5
142 | A42U U47A U53A | 0.727
143 | A42U U47C | 0.939
144 | A42U U47C G51A A70C | 0.502

Row | Variant | yeast fitness
145 | A42U U47G A57C C61A | ≤ 0.5
146 | A42U U53A | 0.565
147 | A42U U53G A70U | ≤ 0.5
148 | A42U U54A G58A | ≤ 0.5
149 | A42U U54C | 0.897
150 | A42U U54G | 0.605
151 | A42U U59A | 0.668
152 | A42U U59A U64G | ≤ 0.5
153 | A42U U59C | 1.01
154 | A42U U59G | 0.75
155 | A42U U64C | 1.05
156 | A43C | 0.997
157 | A43C A45G G67A | 0.659
158 | A43C A57C | 0.681
159 | A43C A57C A70U | 0.53
160 | A43C A57G | 0.744
161 | A43C A57U C62G | 0.571
162 | A43C A57U G63A | 0.556
163 | A43C A65C | 1.03
164 | A43C A69U A70C | 1.03
165 | A43C A70U | 1.06
166 | A43C C46A G48C | 0.851
167 | A43C C46U G63C C66U | 0.581
